# Measured values from different studies.
# RPS6KA5: Ribosomal protein S6 kinase alpha-5 (RPS6KA5, Homo sapiens, UniProt O75582)
# RPS6KA5 N-terminal kinase domain: Ribosomal protein S6 kinase alpha-5, N-terminal kinase domain (RPS6KA5, Homo sapiens, UniProt O75582)
# RPS6KA5 C-terminal kinase domain: Ribosomal protein S6 kinase alpha-5, C-terminal kinase domain (RPS6KA5, Homo sapiens, UniProt O75582)
Compound,target,assay,setting,measurement,value
O=c1[nH]c2ccccc2n1C1CCN(Cc2ccc(-c3[nH]c4cc5ncnc5cc4nc3-c3ccccc3)cc2)CC1,RPS6KA5,cell-free assay,0.5 µM,remaining signal,103%
Cn1cc(-c2cccc(N3CCc4c(sc5c4CC(C)(C)C5)C3=O)c2CO)cc(Nc2ccncn2)c1=O,RPS6KA5,"enzyme activity, inhibitor",1 µM,inhibition,2%
C#Cc1n[nH]c2c(-c3cn([C@@H](C)c4ccccn4)c(=O)[nH]c3=O)cc(F)cc12,RPS6KA5,"enzyme activity, inhibitor",0.1 µM,inhibition,2%
Nc1ncc(-c2nc(N3CCOCC3)nc(N3CCOCC3)n2)c(C(F)F)n1,RPS6KA5 N-terminal kinase domain,"binding, competition with immobilised ligand",10 µM,remaining binding,88%
N#CC1(c2ccccn2)CCN(Cc2cc(C(=O)O)c(=O)n3ccccc23)CC1,RPS6KA5 C-terminal kinase domain,"cell-free assay, competition with immobilised ligand",1 µM,remaining binding,83%
Cn1cc(-c2cc(F)cc(N3CCn4c(cc5c4CCCC5)C3=O)c2CO)cc(Nc2ccc(N3CCN(C4COC4)CC3)cn2)c1=O,RPS6KA5,"enzyme activity, inhibitor",0.1 µM,inhibition,13%
CC(C)(C)c1cc(C=C(C#N)C#N)cc(Br)c1O,RPS6KA5,"enzyme activity, inhibitor",0.5 µM,remaining activity,108%
C#Cc1n[nH]c2c(-c3cn([C@@H](C)c4ccccc4)c(=O)[nH]c3=O)cc(F)cc12,RPS6KA5,"enzyme activity, inhibitor",0.1 µM,inhibition,-1.9%
Cn1cncc1[C@@](O)(COc1ccc(C#N)cc1-c1ccc(OC(F)(F)F)cc1)c1ccc(C#N)cc1,RPS6KA5 N-terminal kinase domain,"cell-free assay, competition with immobilised ligand",1 µM,remaining binding,88%
Cc1nn(C)cc1-c1nc2c(N3CCN(Cc4ccc(Cl)cc4)CC3)c(Cl)cnc2[nH]1,RPS6KA5 C-terminal kinase domain,"binding, competition with immobilised ligand",1 µM,remaining binding,100%
